From PubChem BioAssay
A number with no mark means an inactive call. Inconclusive results are not listed. Active and inactive are the calls of the source.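 The calls were made as follows, unless noted: active = cell viability at or below a set limit in both duplicate runs, the limit being the all-compound median minus 4 SD (cut at about 23% in these data, passing the limit was not always enough); inconclusive = no clear call, values can overlap the other calls; inactive = the rest.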

Experiments:
[1] = OD615 S. cerevisiae growth inhibition, permissive medium, pilot counter-assay, permissive growth control for S. cerevisiae lifespan shortening project (AID 705;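 active = growth inhibition above 25% in both replicates, a cutoff set 3 SD above the mean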); settings: OD615, 24 h, at 10 µM, hits give high values
Outline: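 System: Engineered DeaD yeast | Buffer or medium: SC raffinose/galactose permissive medium | Incubation: Cells pre-grown 4 h, then 24 h compound exposure, 30 °C humidified | Measured by: Absorbance (optical density) at 615 nm | Read-out: Reduction in yeast growth (OD615)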

[2] = Restrictive medium S. cerevisiae growth inhibition, OD615, pilot screen of yeast lifespan reduction project, restrictive growth control (AID 706;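 active = growth inhibition above a set limit, 3 SD over mean compound inhibition, in both replicates, cut at about 43% in these data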;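 also: modified DeaD lifespan yeast strain shifted to restrictive glucose medium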); settings: OD615, 48 h, at 10 µM, hits give high values
Outline: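 Material: modified S. cerevisiae; Medium: glucose-based CSMM-D restrictive medium; Compound dosing: one concentration, 10 µM final, 0.25% DMSO; Incubation: 48 h compound exposure at 30 °C; Measured by: OD615.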

[3] = viability gain of MRP-1-high H69AR cells under doxorubicin, pilot screen, MRP-1 activator project, CellTiter-Glo, duplicate (AID 807;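 active = viability increase at or above a cutoff of the median across tested compounds plus 3 SD, cut at about 8.5% in these data, passing the limit was not always enough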;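 also: compound pretreatment 18-22 h then 72 h combined with doxorubicin; 0% = doxorubicin alone and 100% = vehicle without doxorubicin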); settings: H69AR viability with doxorubicin, CellTiter-Glo luminescence; at 10 µM; hits give high values
[4] = growth suppression of beta-catenin knockout HCT116, pilot screen, human colon tumor cells (AID 823); settings: CellTiter-Glo, 60 h, at 10 µM, hits give low values;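 also: 0% = wells killed by 20 µM Hyamine and 100% = untreated DMSO cell wells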
[5] = growth suppression of PTEN-deleted HCT116, pilot screen, cell-based, HCT116 clonal line, CellTiter-Glo (AID 824;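 active = viability at or below 27.92% in each of two runs, the all-compound median minus 4 SD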;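 also: 0% = 20 µM Hyamine control and 100% = vehicle cell control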); settings: 60 h, at 10 µM, hits give low values
[6] = inhibitors of the yeast RAM network, pilot screen, dse1pr::URA3 reporter, 5-FOA selection (AID 869;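 active = inhibition over a set limit, the all-compound mean plus 3 SD, in both replicate runs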;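 also: 0% = DMSO wells with no growth and 100% = 10 µM 1-NA-PP1 with full growth; RAM network block rescues cells from 5-FOA so hits raise OD615 growth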); settings: S. cerevisiae dse1pr::URA3 5-FOA growth, OD615, 2 d; at 10 µM; hits give high values; strain carries analog-sensitive mutant Cbk1 kinase
[7] = RAM signaling pathway blockade in yeast – S. cerevisiae, Pdr1DBD-CYC8 efflux-inhibited sensitized strain, primary screen (AID 1298;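 active = RAM network inhibition above 8.4% in each of two replicates, 3 SD over the compound average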;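 also: 0% = DMSO untreated cells without growth and 100% = 10 µM 1-NA-PP1 full growth; higher means more yeast growth rescued from 5-FOA killing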); settings: S. cerevisiae cbk1-as DSE1-URA3 strain, 5-FOA growth OD615, 2 d; at 50 µM; hits give high values

SMILES	growth inhibition [1]	growth inhibition [2]	viability increase [3]	viability [4]	viability [5]	inhibition [6]	RAM network inhibition [7]
Cc1ccccc1C(=O)OCn1nnc2ccccc2c1=O	-1.86%	-19.1%	-2.87%	88.9%	93.2%	1.44%	2.2%
CC(C)(C)n1nc2c(c1NC(=O)Cc1cccs1)CSC2	-8.2%	12.2%	-1.56%	93.8%	92.4%	0.95%	0.94%
CCOC(=O)c1c(-c2ccccc2)c(C(C)=O)c(=O)n(C)c1C	-19%	-9.79%	-3.81%	95.9%	94.1%	4.63%	1.72%
COc1cccc(C(=O)Nc2ccc3nc(N4CCN(c5ncccn5)CC4)cc(C)c3c2)c1OC	12%	-8.24%	-5.36%	9.73% (active)	12.8% (active)	0.73%	4.05%
COc1cccc(C(=O)N2CCSC2=S)c1	-10.4%	3.34%	-0.12%	97%	97.5%	0%	-1.3%
CC1Cc2nc(SCC(=O)NCc3ccco3)n(Cc3ccccc3)c(=O)c2S1 (centres undefined)	-6.15%	-15.7%	-6.41%	91.1%	87.3%	3.45%	3.84%
COCCn1c(CN2CC(C)CC(C)C2)nc2c1c(=O)n(C)c(=O)n2C (centres undefined)	8.93%	9.36%	0.07%	90.4%	98.5%	-0.14%	-0.26%
Cc1cccc(CCNC(=O)c2nnc(Cc3ccc(Cl)cc3)o2)c1	-3.04%	1.66%	0.18%	102%	95.5%	1.27%	6.94%
CCN1CCCC1CNC(=O)C1c2ccccc2C(=O)N(CCOC)C1c1ccc(F)cc1 (centres undefined)	-3.19%	-18.9%	-1.76%	95.6%	98.1%	1.17%	7.82%
COC(=O)COC(=O)CC(CC(N)=O)c1ccccc1 (centres undefined)	-8.58%	-0.775%	-0.29%	95%	102%	2.13%	3.07%
COc1cccc(-n2c(Cc3cc(=O)[nH]c(=O)[nH]3)nnc2SCC(=O)NC2CCCCC2)c1	-4.46%	-1.15%	-1.6%	100%	101%	1.86%	3.48%
CCOC(=O)Cn1nc(C)c(-c2ccccc2)c1N	-23.1%	-5.69%	-1.41%	97.4%	95.2%	1.26%	2.61%
CCOc1ccc(C(F)(F)F)cc1NC(C)=O	-6.15%	-9.57%	-3.24%	90.4%	90.3%	0.62%	3.29%
O=C(Nc1c(F)c(F)c(F)c(F)c1F)C1CCCCC1	-1.42%	-6.55%	-1.05%	80%	89.2%	0.88%	7.02%
COc1ccc(F)cc1S(=O)(=O)Nc1ccc2c(c1)OCCO2	-3.12%	-5.07%	-1.33%	91.1%	86.6%	2.45%	2.35%
CCCC(=O)NCCCCNC(=O)CCC	2.78%	2.44%	-0.9%	96.4%	101%	0.09%	4.07%
CCOC(=O)c1[nH]c2ccccc2c1NC(=O)CC(C)(C)C	5.14%	-9.95%	-3.69%	99.4%	96%	1.65%	1.45%
Cn1c(=O)c2c(nc(CN3CCN(Cc4ccccc4)CC3)n2Cc2ccccc2)n(C)c1=O	-6.72%	-11.8%	-0.85%	85.6%	88%	2.02%	-0.01%
CC(=O)c1ccc(NC(=O)C2CCCN2S(=O)(=O)c2cccc3cccnc23)cc1 (centres undefined)	-11.2%	-8.78%	-1.7%	98.1%	95.8%	0.505%	5.11%

SMILES	growth inhibition [1]	growth inhibition [2]	viability increase [3]	viability [4]	viability [5]	inhibition [6]	RAM network inhibition [7]
Cc1nnc(-c2ccccc2)c[n+]1[O-]	-6.06%	-14.7%	-2.16%	101%	95.2%	0.98%	0.63%
CC(N=C1NS(=O)(=O)c2ccccc21)c1ccccc1 (centres undefined)	0.11%	1.27%	0.15%	103%	96.2%	-0.16%	5.97%
CCOC(=O)c1c(C)n(C)c2ccc(OCC(O)CN3CCN(C)CC3)cc12 (centres undefined)	-9.58%	-16.5%	-1.87%	96.2%	106%	1.1%	-0.99%
COCCCN1C(=O)C(O)=C(C(=O)c2ccc(C)o2)C1c1cccc(Br)c1 (centres undefined)	-10.6%	-3.15%	-0.41%	106%	106%	-0.2%	4.3%
CC1CCc2nn(CC(=O)NC3CCCC3)cc2C1 (centres undefined)	0.6%	10.9%	-1.14%	105%	92.9%	0.925%	0.63%
Cc1cc(N2CCN(C(=O)c3ccco3)CC2)n2nc(C)nc2n1	-6.63%	5.6%	-3.61%	95.5%	98.2%	0.95%	-0.63%
CCSc1nnc(NC(=O)CCn2c(=O)oc3ccccc32)s1	-3.29%	-6.38%	-0.78%	102%	103%	0.22%	9.53%
CCc1ccc(NC(=O)C2CC=CCC2C(=O)O)cc1 (centres undefined)	6.68%	5.45%	0.72%	98.1%	98.9%	-0.5%	4.12%
O=C(CCCn1c(=O)oc2ccccc21)N1CCc2ccccc2C1	-8.29%	-14.1%	-4.06%	94.3%	95.2%	1.48%	4.82%
O=C(c1cc2c(ccc3ccccc32)oc1=O)N1CCN(CCO)CC1	-9.81%	-3.65%	-2.23%	88.8%	93.7%	3.29%	-1.69%
C=C1CC2C=C(NC(C)=O)CC(C1)C2 (centres undefined)	-18.7%	-12.7%	-0.27%	98.6%	95.6%	1.1%	4.47%
Cc1ccc(C2/C(=C(/O)c3ccc(Cl)cc3)C(=O)C(=O)N2CC2CCCO2)o1 (centres undefined)	-7.4%	12.5%	-3.2%	95.1%	96.4%	0.77%	-0.36%
Cc1c(C#N)c2ccccc2n1CCOc1ccccc1F	-5.92%	-11.9%	1.94%	69.8%	68.5%	2.25%	6.77%
O=C(Cn1cc2c(n1)CCCC2)N1CCc2ccccc21	-7.55%	9.02%	-2.04%	66%	77.4%	2.28%	-1.03%
CCOC(=O)N1CCC(NC(=O)c2ccc(NC(=O)C3CCCO3)cc2)CC1 (centres undefined)	-10.8%	-9.25%	0.49%	97.8%	105%	1.09%	-0.36%
O=C(CN1CCN(C(=O)c2ccco2)CC1)Nc1ccccc1-c1ccccc1	6.65%	6.94%	-2.16%	91%	86.1%	1.32%	3.75%
CCOc1ccc(-n2c(Cc3cc(=O)[nH]c(=O)[nH]3)nnc2SCC(=O)OC)cc1	-2.32%	3.42%	1.38%	104%	97.3%	2.62%	0.78%
CC1CC(C)CN(c2nc3c(c(=O)[nH]c(=O)n3C)n2CCSc2nc3ccccc3o2)C1 (centres undefined)	-8.58%	-7.3%	-2.41%	93.2%	93.6%	0.335%	-0.32%
